In ChEMBL document CHEMBL1138512, “A class of 2,4-bisanilinopyrimidine Aurora A inhibitors with unusually high selectivity against Aurora B” (J Med Chem, 2009):

Experiments:
[1] = target: 5'-AMP-activated protein kinase catalytic subunit alpha-1 (Homo sapiens) (UniProt Q13131); experiment: Inhibition of AMPK A1/B1/G1 at 1 uM
HT-29 = experiment: Antiproliferative activity against human HT-29 cells after 4 days by celltiter assay; assay type: functional, cell-based; details: HT-29, 96 h
[2] = target: Macrophage colony-stimulating factor 1 receptor (Homo sapiens) (UniProt P07333); experiment: Inhibition of FMS at 1 uM
[3] = target: Eukaryotic elongation factor 2 kinase (Homo sapiens) (UniProt O00418); experiment: Inhibition of EEF2K at 1 uM
[4] = target: Epidermal growth factor receptor (Homo sapiens) (UniProt P00533); experiment: Inhibition of ErbB1 at 1 uM
[5] = target: G protein-coupled receptor kinase 4 (Homo sapiens) (UniProt P32298); experiment: Inhibition of GRK4 at 1 uM
[6] = target: Serine/threonine-protein kinase Chk1 (Homo sapiens) (UniProt O14757); experiment: Inhibition of CHK1 at 1 uM
[7] = target: Ephrin type-A receptor 1 (Homo sapiens) (UniProt P21709); experiment: Inhibition of EPHA1 at 1 uM
[8] = target: cAMP-dependent protein kinase catalytic subunit alpha (Homo sapiens) (UniProt P17612); experiment: Inhibition of PRKACA at 1 uM
[9] = target: Glycogen synthase kinase-3 beta (Homo sapiens) (UniProt P49841); experiment: Inhibition of GSK3-beta at 1 uM
[10] = target: Tyrosine-protein kinase ABL1 (Homo sapiens) (UniProt P00519); experiment: Inhibition of ABL1 at 1 uM
[11] = target: RAC-alpha serine/threonine-protein kinase (Homo sapiens) (UniProt P31749); experiment: Inhibition of PKBalpha at 1 uM
[12] = target: Receptor-type tyrosine-protein kinase FLT3 (Homo sapiens) (UniProt P36888); experiment: Inhibition of FLT3 at 1 uM
[13] = target: Serine/threonine-protein kinase Nek9 (Homo sapiens) (UniProt Q8TD19); experiment: Inhibition of NEK9 at 1 uM
[14] = target: 3-phosphoinositide-dependent protein kinase 1 (Homo sapiens) (UniProt O15530); experiment: Inhibition of PDK1 at 1 uM
[15] = target: Serine/threonine-protein kinase Nek6 (Homo sapiens) (UniProt Q9HC98); experiment: Inhibition of NEK6 at 1 uM
[16] = target: Cyclin-dependent kinase 1/cyclin B1 (Homo sapiens) (UniProt P06493+P14635); experiment: Inhibition of CDK1/cyclin B at 1 uM
[17] = target: Tyrosine-protein kinase receptor UFO (Homo sapiens) (UniProt P30530); experiment: Inhibition of Axl at 1 uM
[18] = target: Casein kinase II subunit alpha (Homo sapiens) (UniProt P68400); experiment: Inhibition of CK2alpha1 at 1 uM
[19] = target: Dual specificity tyrosine-phosphorylation-regulated kinase 3 (Homo sapiens) (UniProt O43781); experiment: Inhibition of DYRK3 at 1 uM
[20] = target: Casein kinase I isoform gamma-2 (Homo sapiens) (UniProt P78368); experiment: Inhibition of CK1gamma2 at 1 uM
[21] = target: T1, Cyclin-dependent kinase 2 (Homo sapiens, UniProt P24941); experiment: Inhibition of CDK2/cyclin A
[22] = target: Mitogen-activated protein kinase 8 (Homo sapiens) (UniProt P45983); experiment: Inhibition of JNK1 at 1 uM
[23] = target: Aurora kinase A (Homo sapiens) (UniProt O14965); experiment: Inhibition of Aurora A at 1 uM
[24] = target: Mitogen-activated protein kinase kinase kinase kinase 2 (Homo sapiens) (UniProt Q12851); experiment: Inhibition of GCK at 1 uM
Aurora kinase B [25] = target: T2, Aurora kinase B (Homo sapiens, UniProt Q96GD4); experiment: Inhibition of N-terminal flag-tagged Aurora B expressed in Escherichia coli BL21-DE3 by ELISA
[26] = target: T1, Cyclin-dependent kinase 2; experiment: Inhibition of CDK2/cyclin A at 1 uM
[27] = target: Serine/threonine-protein kinase PLK1 (Homo sapiens) (UniProt P53350); experiment: Inhibition of PLK1 at 1 uM
[28] = target: MAP kinase-activated protein kinase 2 (Homo sapiens) (UniProt P49137); experiment: Inhibition of MAPKAPK2 at 1 uM
[29] = target: Rho-associated protein kinase 1 (Homo sapiens) (UniProt Q13464); experiment: Inhibition of ROCK1 at 1 uM
Aurora kinase B [30] = target: T2, Aurora kinase B; experiment: Inhibition of Aurora B in human HT29 cells assessed as complete loss of phospho-histone H3 staining by immunofluorescence assay; assay type: cell-based, HT-29
Outline: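 Immunofluorescence for phospho-S10 histone H3 in HCT116 or HT29 cells, scored visually. Value taken as the lowest inhibitor concentration giving complete loss of staining, so it lies above the IC50. Units µM.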

[31] = target: Protein kinase C alpha type (Homo sapiens) (UniProt P17252); experiment: Inhibition of PKCalpha at 1 uM
[32] = target: Ephrin type-B receptor 1 (Homo sapiens) (UniProt P54762); experiment: Inhibition of EPHB1 at 1 uM
[33] = target: Serine/threonine-protein kinase PLK3 (Homo sapiens) (UniProt Q9H4B4); experiment: Inhibition of PLK3 at 1 uM
[34] = target: Insulin receptor (Homo sapiens) (UniProt P06213); experiment: Inhibition of INSR at 1 uM
[35] = target: Beta-adrenergic receptor kinase 1 (Homo sapiens) (UniProt P25098); experiment: Inhibition of GRK2 at 1 uM
[36] = target: Serine/threonine-protein kinase B-raf (Homo sapiens) (UniProt P15056); experiment: Inhibition of BRAF at 1 uM
[37] = target: Serine/threonine-protein kinase MRCK alpha (Homo sapiens) (UniProt Q5VT25); experiment: Inhibition of MRCKalpha at 1 uM
[38] = target: Calcium/calmodulin-dependent protein kinase type 1D (Homo sapiens) (UniProt Q8IU85); experiment: Inhibition of CaMK1delta at 1 uM
[39] = target: Serine/threonine-protein kinase mTOR (Homo sapiens) (UniProt P42345); experiment: Inhibition of mTOR at 1 uM
[40] = target: Hepatocyte growth factor receptor (Homo sapiens) (UniProt P08581); experiment: Inhibition of c-Met at 1 uM
HCT-116 = experiment: Antiproliferative activity against human HCT116 cells after 4 days by celltiter assay; assay type: functional, cell-based; details: HCT-116, 96 h
[41] = target: Mitogen-activated protein kinase 1 (Homo sapiens) (UniProt P28482); experiment: Inhibition of ERK2 at 1 uM
[42] = target: Inhibitor of nuclear factor kappa-B kinase subunit beta (Homo sapiens) (UniProt O14920); experiment: Inhibition of IKK-beta at 1 uM
[43] = target: Casein kinase I isoform alpha (Homo sapiens) (UniProt P48729); experiment: Inhibition of CK1alpha1 at 1 uM
Aurora kinase B [44] = target: T2, Aurora kinase B; experiment: Inhibition of Aurora B at 1 uM
[45] = target: Mitogen-activated protein kinase 14 (Homo sapiens) (UniProt Q16539); experiment: Inhibition of P38alpha at 1 uM
[46] = target: ALK tyrosine kinase receptor (Homo sapiens) (UniProt Q9UM73); experiment: Inhibition of ALK at 1 uM

T2 sequence (Q96GD4 whole entry): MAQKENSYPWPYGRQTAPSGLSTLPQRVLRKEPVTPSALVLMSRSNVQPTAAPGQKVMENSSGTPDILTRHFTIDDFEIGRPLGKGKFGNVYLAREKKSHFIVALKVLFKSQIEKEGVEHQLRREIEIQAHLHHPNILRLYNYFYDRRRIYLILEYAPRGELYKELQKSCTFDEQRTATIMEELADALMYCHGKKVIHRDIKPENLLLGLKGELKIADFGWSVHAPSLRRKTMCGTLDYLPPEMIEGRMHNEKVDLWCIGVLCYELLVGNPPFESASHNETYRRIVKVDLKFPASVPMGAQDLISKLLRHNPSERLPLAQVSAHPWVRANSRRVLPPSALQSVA
Chain of Serine/threonine-protein kinase PLK3 (Homo sapiens) (Q9H4B4 whole entry, looked up): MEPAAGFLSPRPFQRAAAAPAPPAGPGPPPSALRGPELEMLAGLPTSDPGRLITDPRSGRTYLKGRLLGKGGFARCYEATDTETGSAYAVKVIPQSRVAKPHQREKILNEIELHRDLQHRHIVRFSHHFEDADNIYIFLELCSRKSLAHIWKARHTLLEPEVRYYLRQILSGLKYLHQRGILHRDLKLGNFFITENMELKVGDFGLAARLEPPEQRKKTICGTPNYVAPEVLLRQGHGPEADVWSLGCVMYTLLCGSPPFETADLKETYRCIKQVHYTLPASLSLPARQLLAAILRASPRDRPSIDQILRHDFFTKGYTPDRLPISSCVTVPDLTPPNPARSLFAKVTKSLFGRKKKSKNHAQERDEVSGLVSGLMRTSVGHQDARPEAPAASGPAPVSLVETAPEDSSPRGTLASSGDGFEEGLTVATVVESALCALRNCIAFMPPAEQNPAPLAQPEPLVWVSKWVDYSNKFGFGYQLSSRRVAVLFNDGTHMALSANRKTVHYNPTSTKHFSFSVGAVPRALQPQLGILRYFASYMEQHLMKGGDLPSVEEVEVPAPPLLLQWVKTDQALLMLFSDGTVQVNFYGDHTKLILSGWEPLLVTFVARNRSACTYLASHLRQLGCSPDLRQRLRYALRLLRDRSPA
Chain of Epidermal growth factor receptor (Homo sapiens) (P00533 whole entry): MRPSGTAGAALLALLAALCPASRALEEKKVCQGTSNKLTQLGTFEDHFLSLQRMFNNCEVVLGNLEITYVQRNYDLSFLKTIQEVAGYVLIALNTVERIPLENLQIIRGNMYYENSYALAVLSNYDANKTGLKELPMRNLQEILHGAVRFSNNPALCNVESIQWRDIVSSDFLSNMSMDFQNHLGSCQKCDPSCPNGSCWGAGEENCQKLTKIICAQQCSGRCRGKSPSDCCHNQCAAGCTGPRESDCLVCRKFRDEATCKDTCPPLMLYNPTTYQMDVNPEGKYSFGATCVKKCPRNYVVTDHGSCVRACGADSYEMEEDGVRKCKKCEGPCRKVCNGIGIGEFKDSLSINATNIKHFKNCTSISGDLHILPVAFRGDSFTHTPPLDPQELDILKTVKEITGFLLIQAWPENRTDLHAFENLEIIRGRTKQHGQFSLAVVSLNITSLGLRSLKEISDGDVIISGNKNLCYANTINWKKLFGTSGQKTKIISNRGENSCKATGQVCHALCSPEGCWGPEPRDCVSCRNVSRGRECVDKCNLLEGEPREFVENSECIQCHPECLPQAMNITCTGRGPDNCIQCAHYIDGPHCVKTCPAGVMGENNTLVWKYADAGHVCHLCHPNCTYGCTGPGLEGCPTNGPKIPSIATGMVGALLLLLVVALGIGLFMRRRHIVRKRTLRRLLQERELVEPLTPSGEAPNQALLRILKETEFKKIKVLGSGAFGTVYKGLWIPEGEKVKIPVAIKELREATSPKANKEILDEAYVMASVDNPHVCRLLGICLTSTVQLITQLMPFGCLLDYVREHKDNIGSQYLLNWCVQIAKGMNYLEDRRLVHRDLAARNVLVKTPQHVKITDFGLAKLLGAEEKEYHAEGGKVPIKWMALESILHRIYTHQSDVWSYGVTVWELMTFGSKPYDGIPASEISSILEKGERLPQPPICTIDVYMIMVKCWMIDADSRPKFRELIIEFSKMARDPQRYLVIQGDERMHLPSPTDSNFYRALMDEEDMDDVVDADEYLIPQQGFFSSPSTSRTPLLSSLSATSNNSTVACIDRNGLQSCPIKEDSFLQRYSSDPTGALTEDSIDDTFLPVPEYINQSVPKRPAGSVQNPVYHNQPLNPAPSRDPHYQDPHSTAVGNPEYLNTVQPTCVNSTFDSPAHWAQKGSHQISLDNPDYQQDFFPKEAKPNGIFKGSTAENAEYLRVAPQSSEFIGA
Chain of Mitogen-activated protein kinase 1 (Homo sapiens) (P28482 whole entry): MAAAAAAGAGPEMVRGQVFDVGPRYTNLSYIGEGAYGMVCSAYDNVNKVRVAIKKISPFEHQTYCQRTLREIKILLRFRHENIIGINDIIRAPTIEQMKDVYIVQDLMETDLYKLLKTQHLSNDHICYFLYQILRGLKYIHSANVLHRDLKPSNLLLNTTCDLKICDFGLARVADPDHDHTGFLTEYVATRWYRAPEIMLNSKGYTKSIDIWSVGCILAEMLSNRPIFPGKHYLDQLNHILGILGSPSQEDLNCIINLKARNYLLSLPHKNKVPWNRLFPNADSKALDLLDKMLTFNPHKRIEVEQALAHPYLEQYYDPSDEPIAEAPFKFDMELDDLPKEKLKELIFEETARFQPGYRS
Chain of Insulin receptor (Homo sapiens) (P06213 28-758 limits assumed): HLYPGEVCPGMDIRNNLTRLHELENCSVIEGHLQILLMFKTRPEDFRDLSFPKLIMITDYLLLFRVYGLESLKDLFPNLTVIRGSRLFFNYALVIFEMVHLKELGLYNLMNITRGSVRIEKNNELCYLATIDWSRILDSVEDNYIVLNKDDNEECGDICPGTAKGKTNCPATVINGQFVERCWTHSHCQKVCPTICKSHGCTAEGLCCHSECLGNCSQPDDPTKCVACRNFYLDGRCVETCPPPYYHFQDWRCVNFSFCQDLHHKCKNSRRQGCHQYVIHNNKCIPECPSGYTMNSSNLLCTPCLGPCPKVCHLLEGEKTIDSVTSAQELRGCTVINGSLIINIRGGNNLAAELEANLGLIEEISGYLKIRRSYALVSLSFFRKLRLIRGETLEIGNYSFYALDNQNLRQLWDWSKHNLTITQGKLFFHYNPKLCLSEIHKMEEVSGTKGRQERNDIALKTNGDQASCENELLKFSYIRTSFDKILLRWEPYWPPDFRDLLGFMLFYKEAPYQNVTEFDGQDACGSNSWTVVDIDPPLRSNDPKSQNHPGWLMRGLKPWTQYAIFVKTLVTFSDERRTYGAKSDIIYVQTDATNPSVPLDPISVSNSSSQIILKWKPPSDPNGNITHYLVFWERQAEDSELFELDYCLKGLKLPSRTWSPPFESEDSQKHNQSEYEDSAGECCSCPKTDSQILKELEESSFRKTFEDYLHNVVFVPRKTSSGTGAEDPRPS
Chain of Insulin receptor (Homo sapiens) (P06213 763-1382 limits assumed): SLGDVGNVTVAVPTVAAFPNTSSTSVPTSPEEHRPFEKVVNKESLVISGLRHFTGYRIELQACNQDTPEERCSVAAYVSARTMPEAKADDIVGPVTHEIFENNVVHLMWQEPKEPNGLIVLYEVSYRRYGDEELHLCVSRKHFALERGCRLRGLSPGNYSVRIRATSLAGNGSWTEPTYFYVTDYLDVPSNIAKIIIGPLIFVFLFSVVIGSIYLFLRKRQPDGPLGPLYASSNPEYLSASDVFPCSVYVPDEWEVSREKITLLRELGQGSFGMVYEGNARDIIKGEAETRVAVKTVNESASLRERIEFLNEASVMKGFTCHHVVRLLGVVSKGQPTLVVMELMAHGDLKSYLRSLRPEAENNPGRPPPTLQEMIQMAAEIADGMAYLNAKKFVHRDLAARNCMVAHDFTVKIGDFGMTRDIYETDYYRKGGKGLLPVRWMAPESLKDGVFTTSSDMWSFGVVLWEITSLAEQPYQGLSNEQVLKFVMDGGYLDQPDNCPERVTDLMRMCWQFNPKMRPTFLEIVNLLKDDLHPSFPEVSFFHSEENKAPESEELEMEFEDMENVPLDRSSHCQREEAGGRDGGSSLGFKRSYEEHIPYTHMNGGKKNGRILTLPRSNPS
Chain of Receptor-type tyrosine-protein kinase FLT3 (Homo sapiens) (P36888 whole entry): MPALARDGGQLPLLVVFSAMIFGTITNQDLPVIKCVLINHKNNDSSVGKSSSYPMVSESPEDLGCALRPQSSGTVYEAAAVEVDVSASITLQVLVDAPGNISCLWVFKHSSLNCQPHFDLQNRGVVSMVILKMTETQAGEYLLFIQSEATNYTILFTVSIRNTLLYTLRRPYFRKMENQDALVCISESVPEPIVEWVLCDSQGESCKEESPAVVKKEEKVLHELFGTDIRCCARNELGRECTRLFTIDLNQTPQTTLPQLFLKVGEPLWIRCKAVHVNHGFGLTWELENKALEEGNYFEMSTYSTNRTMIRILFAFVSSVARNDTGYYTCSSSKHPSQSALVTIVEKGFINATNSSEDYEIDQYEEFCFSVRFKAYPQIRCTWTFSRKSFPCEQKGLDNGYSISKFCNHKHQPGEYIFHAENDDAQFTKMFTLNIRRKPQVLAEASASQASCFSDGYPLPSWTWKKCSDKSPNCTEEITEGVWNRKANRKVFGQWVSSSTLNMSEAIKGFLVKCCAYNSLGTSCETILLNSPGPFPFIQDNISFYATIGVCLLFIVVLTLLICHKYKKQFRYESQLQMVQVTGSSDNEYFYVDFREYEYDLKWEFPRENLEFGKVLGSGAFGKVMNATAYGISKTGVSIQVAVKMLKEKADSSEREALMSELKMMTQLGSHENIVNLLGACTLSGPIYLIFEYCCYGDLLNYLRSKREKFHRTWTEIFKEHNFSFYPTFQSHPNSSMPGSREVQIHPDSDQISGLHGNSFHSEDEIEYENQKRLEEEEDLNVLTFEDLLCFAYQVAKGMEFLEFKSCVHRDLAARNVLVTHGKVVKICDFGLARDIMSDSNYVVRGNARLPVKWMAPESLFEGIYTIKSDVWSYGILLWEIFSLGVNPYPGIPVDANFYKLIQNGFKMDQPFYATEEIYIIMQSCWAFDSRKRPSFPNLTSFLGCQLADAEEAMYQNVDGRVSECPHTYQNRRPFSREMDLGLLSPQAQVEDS

inhibition [1]: 20% | IC50 (HT-29): 6.2 µM | inhibition [2]: 79% | inhibition [3]: 5% | inhibition [4]: 5% | inhibition [5]: -1% | inhibition [6]: 14% | inhibition [7]: 34% | inhibition [8]: 7% | inhibition [9]: 30% | inhibition [10]: 33% | inhibition [11]: 11% | inhibition [12]: 91% | inhibition [14]: 19% | inhibition [15]: 8% | inhibition [16]: 15% | inhibition [17]: 46% | inhibition [18]: 16% | inhibition [19]: 5% | inhibition [20]: 10% | IC50 [21]: > 16 µM | inhibition [22]: 21% | inhibition [23]: 103% | inhibition [24]: 10% | IC50 (Aurora kinase B [25]): 3.7 µM | inhibition [26]: 15% | inhibition [27]: 3% | inhibition [28]: 9% | inhibition [29]: -8% | IC50 (Aurora kinase B [30]): > 27 µM | inhibition [31]: 15% | inhibition [32]: 25% | inhibition [33]: -3% | inhibition [34]: 16% | inhibition [35]: 8% | inhibition [36]: 7% | inhibition [37]: 11% | inhibition [38]: 18% | inhibition [39]: 11% | inhibition [40]: 14% | IC50 (HCT-116): 0.64 µM | inhibition [41]: 11% | inhibition [42]: 39% | inhibition [43]: 3% | inhibition (Aurora kinase B [44]): 59% | inhibition [45]: 28% | inhibition [46]: 21%
SMILES: CC(=O)N1CCN(C(=O)Cc2ccc(Nc3ncc(F)c(Nc4ccc(C(=O)Nc5ccccc5Cl)cc4)n3)cc2)CC1
inhibition [13]: 17%
